# In the library only some 3.7% were active in any assay of this set; here they are far more common.
# KCNQ1 act: human KCNQ1 channel potentiation or activation; P51787; CHO-K1 KCNQ1, thallium flux FluxOR fluorescence; hits give high values; B-score at 10 µM; hit rate 0.35% among 310,000; AID 2648;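 active = fluorescence ratio B-score, a plate-corrected score, at least three library SD, with initial intensity B-score within 5 SD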
# Target sequence (P51787 whole entry, looked up): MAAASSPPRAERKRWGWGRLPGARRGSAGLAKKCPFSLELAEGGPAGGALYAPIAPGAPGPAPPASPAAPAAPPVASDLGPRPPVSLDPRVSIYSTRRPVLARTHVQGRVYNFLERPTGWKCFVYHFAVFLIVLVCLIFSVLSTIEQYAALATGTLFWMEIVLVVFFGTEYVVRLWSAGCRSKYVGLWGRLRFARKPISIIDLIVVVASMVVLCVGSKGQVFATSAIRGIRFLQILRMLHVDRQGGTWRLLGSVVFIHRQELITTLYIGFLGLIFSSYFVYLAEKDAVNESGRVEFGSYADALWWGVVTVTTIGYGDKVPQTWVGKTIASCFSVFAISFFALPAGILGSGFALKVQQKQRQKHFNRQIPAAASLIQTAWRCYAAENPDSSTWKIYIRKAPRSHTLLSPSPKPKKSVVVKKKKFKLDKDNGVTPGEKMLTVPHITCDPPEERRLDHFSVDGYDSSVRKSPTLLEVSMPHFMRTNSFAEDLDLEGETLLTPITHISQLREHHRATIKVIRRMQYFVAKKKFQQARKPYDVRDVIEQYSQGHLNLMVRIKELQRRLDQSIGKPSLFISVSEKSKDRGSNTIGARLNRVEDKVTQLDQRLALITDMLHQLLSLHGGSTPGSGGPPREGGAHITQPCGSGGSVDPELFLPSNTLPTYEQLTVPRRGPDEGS
#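 Test system: CHO-K1 cells stably expressing KCNQ1 / Medium: assay buffer / Also added: depolarizing K+/Tl+ stimulus, K2SO4 and Tl2SO4 each 12.5 mM in 5x stock / Incubation: 90 min dye loading and 20 min compound exposure, both at room temperature / Signal: thallium influx via FluxOR fluorescence, kinetic imaging / Evaluation: B score of baseline-normalized fluorescence ratio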
# Kir21 inh: inhibitors of mouse Kir2.1 inward-rectifier potassium channel; P35561; HEK293-Kir2.1, FluxOR thallium flux fluorescence; hits give low values; B-score at 10 µM; hit rate 0.85% among 310,000;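 active = fluorescence ratio B-score at or below minus 3 SD of library scores, with starting-brightness B-score within 2 SD, cut at about -4.2 in these data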;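 also: channel flux triggered by added potassium and thallium sulfate stimulus; B-score of peak minus minimum fluorescence over baseline after thallium stimulus; more negative B-score means stronger Kir2.1 block with less thallium influx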
# KCNK3 block: human KCNK3 channel inhibition, primary screen | O14649 | CHO-KCNK3 thallium flux, FluxOR fluorescence; hits give low values | B-score at 10 µM | hit rate 0.84% among 340,000 | AID 602410;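 active = B-score under library mean minus 4 SD, starting fluorescence ratio at most library mean plus 5 SD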;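 also: more negative B-score means stronger inhibition of thallium flux through KCNK3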
# KCNK9 inh: inhibitors of human KCNK9 two-pore domain potassium channel; hit rate 1.2% among 310,000; B-score at 10 µM; Q9NPC2; HEK293 KCNK9, FluxOR thallium flux fluorescence; hits give low values;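 active = ratio B-score over 3 SD below the library mean, with starting fluorescence within 5 SD of its mean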;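 also: negative B-score means less thallium flux so channel inhibition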
# KCNQ1 block: inhibitors of human KCNQ1 potassium channel. AID 2642. P51787. hit rate 1.3% among 310,000. CHO-K1 KCNQ1, FluxOR thallium flux fluorescence; hits give high values. B-score at 10 µM;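 active = compounds whose thallium flux B-score, printed positive for inhibition, exceeds three library SD while starting fluorescence stays within three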;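 also: channel opened by potassium depolarization with thallium stimulus after 20 min compound exposure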
# hERG protect: shields human hERG channel from block by proarrhythmic agents; Q12809; CHO-hERG, FluxOR thallium flux, dofetilide IC70 present; activation (rescue from dofetilide block), less the hit threshold, % at 10 µM; hit rate 0.51% among 310,000;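 active = activation above the mean of controls blocked by dofetilide plus 5 SD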;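 also: thallium influx through hERG after potassium depolarization seen as dye fluorescence rise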
# Hits are given with their value; 0 = inactive; - = no result shown.
SMILES,KCNQ1 act,Kir21 inh,KCNK3 block,KCNK9 inh,KCNQ1 block,hERG protect
Cc1sc(NC(=O)c2ccco2)c(C(c2ccccc2)N2CCC(C)CC2)c1C (centres undefined),0,0,0,-7,0,0
Cc1cccc(S(=O)(=O)Nc2ccc(C)c3c2OC(C)(C)C3)c1,0,-5.9,0,0,0,0
O=C(c1ccc(Cl)c(S(=O)(=O)N2CCCCCC2)c1)N1CCCCC1,0,0,0,0,0,0
CC(NC(=O)CN(C)Cc1cccc(Cl)c1)c1ccccc1 (centres undefined),0,0,0,0,0,0
CCN(CC(=O)Nc1ccc2c(c1)OCCO2)S(=O)(=O)c1ccc(F)cc1,0,0,0,0,0,0
O=C(NC(=S)N(CCCCO)C1CCCCC1)c1sc2ccccc2c1Cl,31,0,0,0,0,17.8
CCOCCCNC(=O)CN1C(=O)C(CC)Oc2ccccc21 (centres undefined),0,0,0,0,0,0
COc1cccc(C(=O)N/N=C/C(Br)=C/c2ccccc2)c1,0,0,0,-8.1,0,0
CCN(C(=O)c1ccco1)c1nc(CC(=O)Nc2ccc(Cl)cc2)cs1,0,0,0,0,0,0
CC(C)NCCCCOc1ccccc1-c1ccccc1,0,-5.6,-,0,0,0
COc1cccc(CC2(CO)CCCN(Cc3cn(C)c4ccccc34)C2)c1 (centres undefined),0,-4.3,0,0,0,0
Cc1ccc(-c2c(=O)n(O)c3ccccc3[n+]2[O-])cc1,17,0,0,0,0,0
COc1cc(NC(=O)c2cc3cccc(OC)c3o2)cc(C(=O)Nc2cccc(C(F)(F)F)c2)c1,0,0,0,0,7,0
O=C1C=CC(=O)c2c(O)c(N3CCN(CCOCCO)CC3)c(Br)c(O)c21,-,-,-11,-,-,-
CC(C)c1ccc(/C=N/n2c(COc3ccccc3)n[nH]c2=S)cc1,16,0,0,0,0,0
CCOC(=O)C1CCN(C(=O)c2cccnc2)CC1,0,0,0,0,0,0
COc1ccccc1NNC(=O)c1cc(C(C)(C)C)nn1Cc1ccccc1,0,0,0,0,6,0
CC1=CC(C)C2COC(c3ccc[n+](C)c3)C1C2C (centres undefined),0,0,0,0,0,0
CCCCCCCC/C=C\CCCCCCCC(=O)O,0,0,0,0,0,13
COc1cc(-c2cc(C(=O)Nc3c(Cl)cc(Cl)cc3Cl)c3ccccc3n2)cc(OC)c1OC,0,0,0,0,7,0
CCc1cc(/C(Cc2ccccn2)=N\O)c(O)cc1O,0,-5.6,0,0,0,0
CCC1(C)NC(=O)N(CC(=O)Nc2cc(C)on2)C1=O (centres undefined),-,-,0,-,-,-
Cc1ccc(S(=O)(=O)Nc2cc(Cl)c(O)cc2C)cc1,0,-5.6,0,0,0,0
Cc1[nH]n(-c2ccc(F)cc2)c(=O)c1/C=N/c1sc2c(c1C#N)CCCC2,34,0,0,0,0,20
Cc1cnc(NC(=O)c2cc3ccccc3o2)s1,0,0,0,0,0,0
SMILES,KCNQ1 act,Kir21 inh,KCNK3 block,KCNK9 inh,KCNQ1 block,hERG protect
Cc1cccc(Cc2ccc(Cl)nn2)c1,0,0,0,0,0,0
O=S1(=O)CCN2C=C(Cl)C=C(Cl)C2=N1,0,0,0,0,0,0
CCOC(=O)CCCNC(=O)CSc1nc2ccc(OCC)cc2[nH]1,0,0,0,0,0,7.2
Cc1c(Cl)cccc1NC(=S)NC1CCN(Cc2ccccc2)CC1,0,0,0,0,0,0
COc1ccc(C(=O)OC(COc2ccccc2)Cn2ccnc2)cc1 (centres undefined),0,-7,0,0,0,0
O=C1C2C3c4ccccc4C(c4ccccc43)C2c2nc3ccccc3n21 (centres undefined),0,0,0,-7.7,0,0
Cc1cccc(-n2ncc3c(N(C)Cc4ccccc4)ncnc32)c1,0,0,-11,0,0,0
CCNC(=S)N1CCNC(=O)C1CC(=O)OC (centres undefined),0,0,0,0,0,0
COc1ccc(C(=O)CC(=O)C(=O)Nc2ccccc2Cl)cc1,0,0,0,0,0,13
CCOc1ccc(CCNC(=O)c2nccnc2C(=O)O)cc1OCC,0,0,0,0,0,0
CCOC(=O)C(C(=O)OCC)C(C(=O)OCC)N1CCOCC1 (centres undefined),10,0,0,0,0,0
Fc1ccc(CNCCC(Cc2ccccc2)c2ccco2)cc1 (centres undefined),0,-15.1,0,0,0,0
CCOc1ccc(Oc2cc(NC(=O)c3ccco3)cc([N+](=O)[O-])c2)cc1,-,-,0,-,-,-
Nn1c(=S)[nH]c2sc3c(c2c1=O)CCCC3,0,0,0,0,0,0
COc1ccc(NC(=O)C(=O)N2N=C(C(C)C)CC2(O)C(F)(F)F)cc1 (centres undefined),0,0,0,0,6,0
CNC(=S)/N=C/NOCc1ccc(Cl)cc1Cl,0,0,0,0,8,0
CCn1c(SCc2ccc(Cl)cc2)nnc1-c1ccccc1,0,-5.3,0,0,0,0
CC(C)Nc1nc(Cl)nc(N(C#N)CN2C(=O)c3ccccc3C2=O)n1,0,-5.2,0,0,0,0
CCOC(=O)c1c(CSc2ccccc2)n(C)c2ccc(O)c(CN3CCOCC3)c12,0,-5.4,0,0,0,0
CCOc1cccc(OCCOCCOc2ccccc2C(C)=O)c1,0,0,0,0,0,0
CN(Cc1c(F)cccc1Cl)C(=O)c1cc2ccccc2o1,0,0,0,0,0,0
Cc1cc(C(=O)N/N=C/c2c(C)[nH]n(-c3ccccc3)c2=O)n[nH]1,0,0,0,0,0,0
Cc1c(Cc2ccccc2)c(=O)oc2cc(O)cc(O)c12,0,-5.28,0,0,0,0
C/C(=N\NC(=O)c1cc2ccccc2cc1O)c1cc2ccccc2o1,138,0,0,0,0,55
CCOc1ccc(-c2c[n+]3c(n2-c2ccccc2)CCCCC3)cc1,0,0,0,0,7,0
CC(C)c1nc(N2CCN(C(=O)c3ccco3)CC2)c(C#N)c2c1COC(C)(C)C2,0,0,0,0,0,0
COc1ccc(C(CCNCc2ccc(OC)c(OC)c2)c2ccc(F)cc2)cc1 (centres undefined),0,-4.5,0,0,0,0
Cc1c(C(=O)N2CCc3ccccc32)oc2ccccc12,0,0,0,0,0,0
O=C(c1ccccc1)n1ccc(-c2cnc(-c3ccccc3)s2)n1,0,0,0,0,0,0
